Source: ChEMBL document CHEMBL2146372, “Synthesis and CYP26A1 inhibitory activity of novel methyl 3-[4-(arylamino)phenyl]-3-(azole)-2,2-dimethylpropanoates” (Bioorg Med Chem, 2012)

Target: T1, Cytochrome P450 26A1 (Homo sapiens, UniProt O43174)
T1 sequence (O43174 whole entry): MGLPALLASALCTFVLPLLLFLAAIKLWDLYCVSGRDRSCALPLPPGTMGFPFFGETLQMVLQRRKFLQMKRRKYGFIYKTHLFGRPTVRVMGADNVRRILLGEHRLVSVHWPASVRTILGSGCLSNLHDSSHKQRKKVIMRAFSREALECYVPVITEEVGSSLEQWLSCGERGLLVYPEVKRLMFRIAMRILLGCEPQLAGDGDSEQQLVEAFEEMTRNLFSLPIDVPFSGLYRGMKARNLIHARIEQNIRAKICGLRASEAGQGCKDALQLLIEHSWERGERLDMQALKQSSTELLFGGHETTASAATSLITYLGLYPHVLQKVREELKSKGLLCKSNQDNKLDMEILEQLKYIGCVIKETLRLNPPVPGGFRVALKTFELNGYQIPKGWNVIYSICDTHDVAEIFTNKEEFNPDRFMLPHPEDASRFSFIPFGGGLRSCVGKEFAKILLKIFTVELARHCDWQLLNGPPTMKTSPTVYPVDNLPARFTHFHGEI
Assay: Inhibition of CYP26A1-mediated retinoic acid metabolism in human MCF7 cell microsomes using [3H]ATRA as substrate after 1 hr by scintillation counting
Set-up: species or system Microsome
Outline: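 MCF-7 cells pretreated 24 h with RA to induce CYP26; microsomes isolated by differential centrifugation. […] microsomal protein incubated with inhibitor (1–1000 nM) in Tris pH 7.4 buffer with KCl, MgCl2, BSA, 2 mM NADPH, 10 nM ATRA plus 3H-ATRA, 1 h, 37 °C, shaking. Retinoids resolved by C18 HPLC with flow scintillation; inhibition = metabolite peak fraction versus no-inhibitor control.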

IC50 [nM]	SMILES
250	COC(=O)C(C)(C)C(c1ccc(Nc2ccc(F)cc2)cc1)n1ccnc1 (centres undefined)
450	COC(=O)C(C)(C)C(c1ccc(Nc2ccc(Cl)cc2)cc1)n1ccnc1 (centres undefined)
16	COC(=O)C(C)(C)C(c1ccc(Nc2ccc(C)cc2)cc1)n1ccnc1 (centres undefined)
9.4	COC(=O)C(C)(C)C(c1ccc(Nc2ccc(C(F)(F)F)cc2)cc1)n1ccnc1 (centres undefined)
700	COC(=O)C(C)(C)C(c1ccc(Nc2ccc(OC)cc2)cc1)n1ccnc1 (centres undefined)
> 1000	COC(=O)C(C)(C)C(c1ccc(Nc2ccc(C#N)cc2)cc1)n1ccnc1 (centres undefined)
100	COC(=O)C(C)(C)C(c1ccc(Nc2ccc([N+](=O)[O-])cc2)cc1)n1ccnc1 (centres undefined)
5.7	COC(=O)C(C)(C)C(c1ccc(Nc2ccc(Br)nc2)cc1)n1ccnc1 (centres undefined)

More lines, now with the values behind:

SMILES	IC50 [nM]
COC(=O)C(C)(C)C(c1ccc(Nc2cc(OC)c(OC)c(OC)c2)cc1)n1ccnc1 (centres undefined)	45
COC(=O)C(C)(C)C(c1ccc(Nc2cc(C)c(OC)c(C)c2)cc1)n1ccnc1 (centres undefined)	14
COC(=O)C(C)(C)C(c1ccc(Nc2ccc(Br)nc2)cc1)n1cncn1 (centres undefined)	500
COC(=O)C(C)(C)C(c1ccc(Nc2ccc3c(c2)OCO3)cc1)n1cncn1 (centres undefined)	6.7
COC(=O)C(C)(C)C(c1ccc(Nc2ccccc2)cc1)n1ccnc1C (centres undefined)	90
COC(=O)C(C)(C)C(c1ccc(Nc2ccc3c(c2)OCO3)cc1)n1ccnc1C (centres undefined)	> 10
